The results in this text go back to ChEMBL document CHEMBL4219151, “Piperidinyl Ureas Chemically Control Defective in Cullin Neddylation 1 (DCN1)-Mediated Cullin Neddylation” (J Med Chem, 2018).

In general, pIC50 refers to −log10 of the IC50, conventionally taken in molar units. One may read the pEC50 as the EC50 on a negative log10 scale, so that one unit is a factor of ten. As usually defined, the solubility is the concentration that dissolves in the medium under given conditions.

pEC50, pIC50: −log10 of the molar value. Values after ≈ are worked out from the molar mass of the structure shown. A value given as a limit tells only on which side of the number the result lay.

Tested on in one data set: not listed separately
Description: Permeability of the compound at 10 uM by PAMPA. The format is ADME. The note with it: PAMPA; read-out: permeability. An outline of the steps: (§1)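 Measured in triplicate within at least one experiment; values reported as mean ± standard deviation.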
In general terms: In PAMPA a lipid-coated filter parts donor from acceptor wells.
For `O=C(Nc1cccc(C(F)(F)F)c1)NC1CCN(Cc2cccc(F)c2)CC1`, the Papp at 10 µM was greater than 2200 ×10⁻⁶ cm/s.

As for `O=C(Nc1cccc(C(F)(F)F)c1)N(Cc1ccccc1)C1CCN(Cc2ccc(F)cc2)CC1`, the Papp at 10 µM was greater than 2200 ×10⁻⁶ cm/s.

Turning to `O=C(Nc1cccc(-n2cccc2)c1)NC1CCN(Cc2ccccc2)CC1`, the Papp at 10 µM amounted to 930 ×10⁻⁶ cm/s.

Take `O=C(Nc1cccc(CN2CCOCC2)c1)NC1CCN(Cc2ccccc2)CC1`: the Papp at 10 µM was 220 ×10⁻⁶ cm/s.

As to `Cc1ccc(CN2CCC(NC(=O)Nc3cccc(C(F)(F)F)c3)CC2)cc1`, the Papp at 10 µM was greater than 2200 ×10⁻⁶ cm/s.

Consider `O=C(Nc1cccc(C(F)(F)F)c1)N(Cc1ccccc1)C1CCN(Cc2ccccc2)CC1`, for which the Papp at 10 µM was 300 ×10⁻⁶ cm/s.

In the case of `CCCS(=O)(=O)N1CCC(N(Cc2ccccc2)C(=O)Nc2cccc(C(F)(F)F)c2)CC1`, the Papp at 10 µM was less than 1 ×10⁻⁶ cm/s.

`O=C(Nc1cccc(C(F)(F)F)c1)N(Cc1ccccc1)C1CCN(Cc2ccc3c(c2)OCCO3)CC1`: the Papp at 10 µM is greater than 2200 ×10⁻⁶ cm/s.

As for `CCCC(=O)N1CCC(N(Cc2ccccc2)C(=O)Nc2cccc(C(F)(F)F)c2)CC1`, the Papp at 10 µM was greater than 2200 ×10⁻⁶ cm/s.

Take `CCCN1CCC(N(Cc2ccc3c(c2)OCO3)C(=O)Nc2cccc(C(F)(F)F)c2)CC1`: the Papp at 10 µM is greater than 2200 ×10⁻⁶ cm/s.

On to `CC(C)(C)CCN1CCC(N(Cc2ccccc2)C(=O)Nc2cccc(C(F)(F)F)c2)CC1`, for which the Papp at 10 µM was greater than 2200 ×10⁻⁶ cm/s.

In the case of `O=C(Nc1cccc(C(F)(F)F)c1)N(Cc1ccccc1)C1CCN(Cc2cccnc2)CC1`, the Papp at 10 µM is greater than 2200 ×10⁻⁶ cm/s.

In the case of `O=C(Nc1cccc(C(F)(F)F)c1)NC1CCN(Cc2ccccc2)CC1`, the Papp at 10 µM stood at 670 ×10⁻⁶ cm/s.

In the case of `O=C(Nc1cccc(C(F)(F)F)c1)N(Cc1ccccc1)C1CCN(CCC(F)(F)F)CC1`, the Papp at 10 µM is 440 ×10⁻⁶ cm/s.

In the case of `O=C(Nc1cccc(C(F)(F)F)c1)NC1CCN(Cc2ccccc2Cl)CC1`, the Papp at 10 µM worked out at 830 ×10⁻⁶ cm/s.

With `CC(C)CCN1CCC(N(Cc2ccccc2)C(=O)Nc2cccc(C(F)(F)F)c2)CC1`, the Papp at 10 µM was greater than 2200 ×10⁻⁶ cm/s.

On to `O=C(Nc1cccc(C(F)(F)F)c1)N(Cc1ccccc1)C1CCN(Cc2c[nH]cn2)CC1`, for which the Papp at 10 µM stood at 50 ×10⁻⁶ cm/s.

As to `O=C(Nc1cccc(C(F)(F)F)c1)N(Cc1ccccc1)C1CCN(CC2CC2)CC1`, the Papp at 10 µM is greater than 2200 ×10⁻⁶ cm/s.

As to `Cn1nccc1-c1cccc(NC(=O)NC2CCN(Cc3ccccc3)CC2)c1`, the Papp at 10 µM is greater than 2200 ×10⁻⁶ cm/s.

On to `O=C(Nc1cccc(C(F)(F)F)c1)NC1CCN(Cc2ccc(F)cc2)CC1`, for which the Papp at 10 µM is greater than 2200 ×10⁻⁶ cm/s.

`CCCCS(=O)(=O)N1CCC(N(Cc2ccccc2)C(=O)Nc2cccc(C(F)(F)F)c2)CC1`: the Papp at 10 µM was less than 1 ×10⁻⁶ cm/s.

`O=C(Nc1cccc(C(F)(F)F)c1)N(Cc1ccccc1)C1CCN(CC2CCCCC2)CC1`: the Papp at 10 µM is less than 1 ×10⁻⁶ cm/s.

Consider `O=C(Nc1cccc(C(F)(F)F)c1)NC1CCN(C(=O)c2ccccc2)CC1`, for which the Papp at 10 µM was determined as 910 ×10⁻⁶ cm/s.

As for `O=C(Nc1cccc(C(F)(F)F)c1)N(Cc1ccccc1)C1CCN(Cc2ccc3c(c2)OCO3)CC1`, the Papp at 10 µM is greater than 2200 ×10⁻⁶ cm/s.

As for `CCCCN(C(=O)Nc1cccc(C(F)(F)F)c1)C1CCN(CCC)CC1`, the Papp at 10 µM was greater than 2200 ×10⁻⁶ cm/s.

For `O=C(Nc1cccc(C(F)(F)F)c1)N(Cc1ccccc1)C1CCN(CC2CCCC2)CC1`, the Papp at 10 µM turned out to be 990 ×10⁻⁶ cm/s.

The target of another data set is DCN1-like protein 1 (Homo sapiens, UniProt Q96GG9).
Chain of DCN1-like protein 1 (Q96GG9 whole entry): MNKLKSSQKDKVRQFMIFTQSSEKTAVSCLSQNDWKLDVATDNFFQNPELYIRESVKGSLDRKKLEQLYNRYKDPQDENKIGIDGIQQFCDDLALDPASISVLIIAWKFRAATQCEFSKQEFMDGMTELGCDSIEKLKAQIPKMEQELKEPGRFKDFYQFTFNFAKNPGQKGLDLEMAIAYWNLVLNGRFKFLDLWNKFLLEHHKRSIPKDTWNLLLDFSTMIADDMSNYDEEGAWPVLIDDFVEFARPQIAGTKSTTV
Conditions: not given
`O=C(Nc1cccc(C(F)(F)F)c1)NC1CCN(Cc2cccc(F)c2)CC1` showed a pIC50 of 4.80.

On to `O=C(Nc1cccc(C(F)(F)F)c1)N(Cc1ccccc1)C1CCN(Cc2ccc(F)cc2)CC1`, for which the pIC50 is 5.00.

In turn, `O=C(Nc1cccc(-n2cccc2)c1)NC1CCN(Cc2ccccc2)CC1` gave a pIC50 of less than 4.17.

Take `O=C(Nc1cccc(CN2CCOCC2)c1)NC1CCN(Cc2ccccc2)CC1`: the pIC50 is less than 4.17.

`CCCS(=O)(=O)N1CCC(N(Cc2ccccc2)C(=O)Nc2cccc(C(F)(F)F)c2)CC1`: the pIC50 is 6.13.

In turn, `O=C(Nc1cccc(C(F)(F)F)c1)N(Cc1ccccc1)C1CCN(Cc2ccc3c(c2)OCCO3)CC1` showed a pIC50 of 6.44.

In turn, `CC(C)(C)CCN1CCC(N(Cc2ccccc2)C(=O)Nc2cccc(C(F)(F)F)c2)CC1` had a pIC50 of 6.77.

For the compound `O=C(Nc1cccc(C(F)(F)F)c1)N(Cc1ccccc1)C1CCN(Cc2cccnc2)CC1`, the pIC50 is 4.70.

`O=C(Nc1cccc(C(F)(F)F)c1)N(Cc1ccccc1)C1CCN(CCC(F)(F)F)CC1`: the pIC50 was 4.64.

Take `O=C(Nc1cccc(C(F)(F)F)c1)NC1CCN(Cc2ccccc2Cl)CC1`: the pIC50 is 4.55.

`CC(C)CCN1CCC(N(Cc2ccccc2)C(=O)Nc2cccc(C(F)(F)F)c2)CC1`: the negative-log IC50 (pIC50) is 6.10.

In turn, `O=C(Nc1cccc(C(F)(F)F)c1)N(Cc1ccccc1)C1CCN(Cc2c[nH]cn2)CC1` gave a pIC50 of 5.23.

`O=C(Nc1cccc(C(F)(F)F)c1)N(Cc1ccccc1)C1CCN(CC2CC2)CC1`: the pIC50 is 6.68.

With `Cn1nccc1-c1cccc(NC(=O)NC2CCN(Cc3ccccc3)CC2)c1`, the pIC50 is less than 4.17.

As to `O=C(Nc1cccc(C(F)(F)F)c1)NC1CCN(Cc2ccc(F)cc2)CC1`, the pIC50 is 4.85.

`O=C(Nc1cccc(C(F)(F)F)c1)N(Cc1ccccc1)C1CCN(CC2CCCCC2)CC1` had a pIC50 of 6.21.

Take `O=C(Nc1cccc(C(F)(F)F)c1)NC1CCN(C(=O)c2ccccc2)CC1`: the pIC50 was less than 4.17.

`O=C(Nc1cccc(C(F)(F)F)c1)N(Cc1ccccc1)C1CCN(Cc2ccc3c(c2)OCO3)CC1` gave a pIC50 of 4.92.

In turn, `CCCCN(C(=O)Nc1cccc(C(F)(F)F)c1)C1CCN(CCC)CC1` showed a pIC50 of 5.85.

Regarding `O=C(Nc1cccc(C(F)(F)F)c1)N(Cc1ccccc1)C1CCN(CC2CCCC2)CC1`, the negative logarithm of the IC50 (pIC50) is 6.43.

A further data set has as its system HCC95. Description: Growth inhibition of human HCC95 cells. The format is functional, cell-based.
Conditions: not given
An outline of the steps:
(§2)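 In vitro monolayer proliferation assay in BJ cells (normal fibroblasts lacking DCN1 amplification) and HCC95 cells (squamous cell carcinoma line carrying DCN1 amplification). EC50 is reported as mean ± standard deviation from at least one experiment run in triplicate. A ">" value means less than 50% growth inhibition at the highest concentration tested.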
Compound `CCCN1CCC(N(Cc2ccc3c(c2)OCO3)C(=O)Nc2cccc(C(F)(F)F)c2)CC1` gave a pEC50 of less than 4.40.

`O=C(Nc1cccc(C(F)(F)F)c1)NC1CCN(Cc2ccccc2)CC1` gave a negative logarithm of the EC50 (pEC50) of less than 4.49.

Another data set relates to BJ. Description: Growth inhibition of human BJ cells. Format: cell-based.
Conditions: not given
In short, it runs like this: as §2
Regarding `CCCN1CCC(N(Cc2ccc3c(c2)OCO3)C(=O)Nc2cccc(C(F)(F)F)c2)CC1`, the pEC50 is less than 4.64.

Regarding `O=C(Nc1cccc(C(F)(F)F)c1)NC1CCN(Cc2ccccc2)CC1`, the pEC50 is less than 4.62.

Tested on in the next data set: not listed separately
As to the kind of experiment: Solubility of the compound at pH 7.4 after 18 hrs by UV-spectroscopy. The note with it: buffer. Format: physicochemical. In short, it runs like this: as §1
`O=C(Nc1cccc(C(F)(F)F)c1)NC1CCN(Cc2cccc(F)c2)CC1` had a solubility at 18 h of 50 µM (≈ 19.8 µg/mL).

In turn, `O=C(Nc1cccc(C(F)(F)F)c1)N(Cc1ccccc1)C1CCN(Cc2ccc(F)cc2)CC1` displayed a solubility at 18 h of 0.9 µM (≈ 0.437 µg/mL).

Compound `O=C(Nc1cccc(-n2cccc2)c1)NC1CCN(Cc2ccccc2)CC1` yielded a solubility at 18 h of 1 µM (≈ 0.374 µg/mL).

In turn, `O=C(Nc1cccc(CN2CCOCC2)c1)NC1CCN(Cc2ccccc2)CC1` gave a solubility at 18 h of 75 µM (≈ 30.6 µg/mL).

For `Cc1ccc(CN2CCC(NC(=O)Nc3cccc(C(F)(F)F)c3)CC2)cc1`, the concentration in solution (solubility at 18 h) came to 14 µM (≈ 5.48 µg/mL).

`O=C(Nc1cccc(C(F)(F)F)c1)N(Cc1ccccc1)C1CCN(Cc2ccccc2)CC1`: the solubility at 18 h was 11 µM (≈ 5.14 µg/mL).

`CCCS(=O)(=O)N1CCC(N(Cc2ccccc2)C(=O)Nc2cccc(C(F)(F)F)c2)CC1` gave a solubility at 18 h of 0.5 µM (≈ 0.242 µg/mL).

Turning to `O=C(Nc1cccc(C(F)(F)F)c1)N(Cc1ccccc1)C1CCN(Cc2ccc3c(c2)OCCO3)CC1`, the solubility at 18 h worked out at 1 µM (≈ 0.526 µg/mL).

With `CCCC(=O)N1CCC(N(Cc2ccccc2)C(=O)Nc2cccc(C(F)(F)F)c2)CC1`, the solubility at 18 h was less than 0.1 µM.

With `CCCN1CCC(N(Cc2ccc3c(c2)OCO3)C(=O)Nc2cccc(C(F)(F)F)c2)CC1`, the concentration in solution (solubility at 18 h) was 66 µM (≈ 30.6 µg/mL).

Turning to `CC(C)(C)CCN1CCC(N(Cc2ccccc2)C(=O)Nc2cccc(C(F)(F)F)c2)CC1`, the solubility at 18 h is 5.8 µM (≈ 2.68 µg/mL).

For `O=C(Nc1cccc(C(F)(F)F)c1)N(Cc1ccccc1)C1CCN(Cc2cccnc2)CC1`, the solubility at 18 h stood at 30 µM (≈ 14.1 µg/mL).

`O=C(Nc1cccc(C(F)(F)F)c1)NC1CCN(Cc2ccccc2)CC1` displayed a solubility at 18 h of 32 µM (≈ 12.1 µg/mL).

`O=C(Nc1cccc(C(F)(F)F)c1)N(Cc1ccccc1)C1CCN(CCC(F)(F)F)CC1`: the solubility at 18 h came out at 2.3 µM (≈ 1.09 µg/mL).

The compound `O=C(Nc1cccc(C(F)(F)F)c1)NC1CCN(Cc2ccccc2Cl)CC1` yielded a solubility at 18 h of 0.3 µM (≈ 0.124 µg/mL).

`CC(C)CCN1CCC(N(Cc2ccccc2)C(=O)Nc2cccc(C(F)(F)F)c2)CC1`: the solubility at 18 h turned out to be 60 µM (≈ 26.9 µg/mL).

`O=C(Nc1cccc(C(F)(F)F)c1)N(Cc1ccccc1)C1CCN(Cc2c[nH]cn2)CC1`: the solubility at 18 h came to 110 µM (≈ 50.3 µg/mL).

Consider `O=C(Nc1cccc(C(F)(F)F)c1)N(Cc1ccccc1)C1CCN(CC2CC2)CC1`, for which the solubility at 18 h stood at 75 µM (≈ 32.4 µg/mL).

`Cn1nccc1-c1cccc(NC(=O)NC2CCN(Cc3ccccc3)CC2)c1`: the concentration in solution (solubility at 18 h) was 78 µM (≈ 30.4 µg/mL).

The compound `O=C(Nc1cccc(C(F)(F)F)c1)NC1CCN(Cc2ccc(F)cc2)CC1` yielded a solubility at 18 h of 19 µM (≈ 7.51 µg/mL).

As for `CCCCS(=O)(=O)N1CCC(N(Cc2ccccc2)C(=O)Nc2cccc(C(F)(F)F)c2)CC1`, the concentration in solution (solubility at 18 h) was 1 µM (≈ 0.498 µg/mL).

In turn, `O=C(Nc1cccc(C(F)(F)F)c1)N(Cc1ccccc1)C1CCN(CC2CCCCC2)CC1` had a solubility at 18 h of 1.2 µM (≈ 0.568 µg/mL).

Take `O=C(Nc1cccc(C(F)(F)F)c1)NC1CCN(C(=O)c2ccccc2)CC1`: the concentration in solution (solubility at 18 h) was 2.8 µM (≈ 1.1 µg/mL).

For `O=C(Nc1cccc(C(F)(F)F)c1)N(Cc1ccccc1)C1CCN(Cc2ccc3c(c2)OCO3)CC1`, the solubility at 18 h was less than 0.1 µM.

Turning to `CCCCN(C(=O)Nc1cccc(C(F)(F)F)c1)C1CCN(CCC)CC1`, the solubility at 18 h worked out at 70 µM (≈ 27 µg/mL).

`O=C(Nc1cccc(C(F)(F)F)c1)N(Cc1ccccc1)C1CCN(CC2CCCC2)CC1` yielded a solubility at 18 h of 48 µM (≈ 22.1 µg/mL).
